# CaV13 FRET inh = Disruptors of the CACNA1D IQ motif to Ca2+-dependent inactivation inhibitor domain association, primary screening, Förster resonance energy transfer in intact living …. HEK cells, CFP/YFP FRET ICDI-IQ, plate reader, 10 min; percent FRET-ratio fall versus neutral wells. inhibition, % at 12.3 µM. 340,000 compounds, 0.098% hits;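 active = mean replicate inhibition of at least 30% and at least 1% of replicates passing that level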;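 also: 0% = median of the neutral control wells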
# LGR2 inh = inhibitors of bursicon-induced LGR2 CRE-luciferase signal, primary screen, cell-based, HEK293, CRE-luciferase reporter, bursicon stimulation. inhibition, % at 9.99 µM. 380,000 compounds, 0.35% hits. bursicon-stimulated, 4 h;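 active = drop in luminescence signal, shown as inhibition above about 50% in the replicate tests, limit read from the data, passing the limit was not always enough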;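 also: agonist challenge used bursicon conditioned medium at about half maximal strength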
# XiGFP reactiv = activators of inactive X chromosome reactivation, primary screen, imaging, XiGFP fibroblasts, GFP high-content imaging, set 2; activation, % at 7.58 µM; 360,000 compounds, 0.055% hits; XiGFP mouse fibroblasts, % GFP-positive cells imaging, 3 d; cells co-treated with 5-aza-dC sensitizer; scaled so ellipticine positive control = 100%;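 active = mean normalized replicate activation at least 10% and every replicate at or above 10%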;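 also: 0% = median of on-plate neutral control wells and 100% = ellipticine 6 µM median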
#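 Material: XiGFP fibroblasts, SV40-immortalized; Buffer or medium: DMEM containing 5-aza-dC; Compound dosing: single point; Times: 3 days compound exposure.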
# TROY NFkB inh = inhibitors of TROY-driven NF-kB signaling, primary screen, Q293 LMP1-TROYcd cells, NF-kB luciferase, uHTS | 360,000 compounds, 0.98% hits | inhibition, % at 10 µM | Q293 LMP1-TROYcd NF-kB luciferase reporter, 4 h;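 active = compounds whose plate-normalised and pattern-corrected inhibition of the luciferase reporter signal at the single screening dose is 50% or more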
# TWEAK-Fn14 inh = inhibitors of TWEAK-Fn14 signaling, primary screen, luciferase reporter cells, uHTS. AID 1159606, 2016. inhibition, % at 10 µM. 360,000 compounds, 2% hits. TWEAK-stimulated Fn14 reporter cells, luciferase luminescence, 8 h; in the data active = inhibition above about 50%
# An asterisk follows results filed as active; · = no result given. Sampled rows, rich in hits. Any-hit rate of the full collection: about 2%.
SMILES,CaV13 FRET inh,LGR2 inh,XiGFP reactiv,TROY NFkB inh,TWEAK-Fn14 inh
C[C@H]1[C@H](C)CC[C@]2(C(=O)O)CC[C@]3(C)C(=CC[C@@H]4[C@@]5(C)C[C@@H](O)[C@H](O)C(C)(C)[C@@H]5CC[C@]43C)[C@H]12,·,·,·,7,-83
Cc1noc(NS(=O)(=O)c2ccc(N/C=C/C(=O)c3ccc(F)cc3)cc2)c1C,-5,7,0,10,57*
Cc1sc2ncnc(N3CCC(C(=O)NNC(=O)COc4ccc(Br)cc4)CC3)c2c1C,-15,22,0,74*,88*
COc1ccc(NC(=O)C2CCCN2S(=O)(=O)c2cccc3nsnc23)c(OC)c1 (configuration not stated),·,·,·,3,70*
CC(=O)c1c(C)[nH]c(C(=O)Nc2nc(-c3ccc(-c4ccccc4)cc3)cs2)c1C,-2,91*,0,19,98*
Cc1ccccc1CS(=O)(=O)c1ncc(Cl)c(C(=O)Nc2ccc(F)cc2)n1,-16,22,0,78*,82*
Cc1ccccc1S(=O)(=O)N(C)C[C@H]1OCc2ccccc2-c2ccccc2C(=O)N([C@H](C)CO)C[C@H]1C,·,7,0,·,·
O=C1CNC[C@@H]2[C@H](c3ccc(-c4ccccc4F)cc3)[C@@H](CO)N12,·,6,0,·,·
C/C(=N/Nc1ncc(Br)cn1)c1ccc(Br)cc1,6,-9,0,-42,-34
O=[N+]([O-])c1c(Nc2cccc(O)c2)cc(Cl)c2nonc12,-16,8,2,88*,64*
COc1cc(OC)c(C#N)c(S(=O)(=O)Cc2ccccc2)c1,-5,·,·,-5,0
C[C@H](CO)N1C[C@H](C)[C@H](CN(C)Cc2ccccc2C(=O)O)Oc2ncc(C3=CCCC3)cc2C1=O,·,-14,0,·,·
OC[C@@H]1[C@@H](c2ccc(Cl)cc2)C(c2cccc(Cl)c2)=NN1c1ccccc1,-11,-4,0,0,62*
C[C@H](CO)N1C[C@H](C)[C@@H](CN(C)C(=O)Nc2ccc(F)cc2)Oc2ccc(NC(=O)C3CC3)cc2C1=O,·,-4,0,·,·
O=C(/C=C/c1ccnc2ccccc12)c1cccs1,2,2,0,70*,65*
COc1ccc(N=Cc2oc3ccc4ccccc4c3c2O)cc1,-9,-93,0,-38,-46
Cc1ccc(NC(=S)NNC(=S)Nc2cccc(C(F)(F)F)c2)cc1,-4,·,0,-28,-33
O=C(C[C@H]1CC[C@@H]2[C@H](COC[C@H](O)CN2C(=O)c2ccncc2)O1)NC1Cc2ccccc2C1,·,-2,0,·,·
COc1ccc(CCn2c(=N)c(C(=O)NCc3ccco3)cc3c(=O)n4ccccc4nc32)cc1OC,-13,-1,·,-4,-8
O=C(Oc1ccc(/C=N/n2cnnc2)cc1)c1cccc([N+](=O)[O-])c1,-9,73*,0,56*,10
CCCCCCOC(=O)C[N+](C)(C)CCOC1CC2CCC1(C)C2(C)C (configuration not stated),-3,·,·,4,-1
COc1ccc(N=CC2=C(O)c3ccccc3C2=O)cc1,-5,·,·,74*,98*
CC1CCN(C(=O)COc2cccc3c2CCN(Cc2ccccc2)C3=O)CC1,91*,44,0,5,-23
COc1ccc2c3c(n(C)c2c1)[C@@H](CO)N(CC1CC1)CC31CCN(C(=O)c2ccc(F)cc2)CC1,·,1,0,·,·
Cc1cc(C(=O)CN2C(=O)c3ccccc3S2(=O)=O)c(C)n1CC1CCCO1 (configuration not stated),-8,·,·,45,106*
SMILES,CaV13 FRET inh,LGR2 inh,XiGFP reactiv,TROY NFkB inh,TWEAK-Fn14 inh
Cc1cc(-c2ccc(F)cc2)n2ncc(-c3ccccc3)c2n1,-6,27,0,79*,86*
CC(=O)c1cc2c(cc1N(C(=O)c1ccco1)C(C(=O)NC1CCCC1)c1ccccc1F)OCO2 (configuration not stated),1,6,0,-18,-15
CCN(CC)CCCN(Cc1cc2cc3c(cc2[nH]c1=O)OCO3)C(=S)Nc1ccc(OC)cc1,-57,3,0,-7,-3
O=C(Cc1nnc(NC(=O)c2ccccc2)s1)N/N=C/c1ccc(O)cc1,-14,-9,0,-4,58*
CCOC(=O)Nc1cc(C(=O)OCC)c(C)nc1C,·,·,·,·,76*
Cc1ccc(S(=O)(=O)Nc2cccc3cccnc23)c([N+](=O)[O-])c1,-4,0,2,79*,99*
CS(=O)(=O)c1nc(S(=O)(=O)c2ccc(Cl)cc2)c(N2CCOCC2)s1,-15,5,0,8,49
O=C(N/N=C/c1ccc(-c2ccccc2Cl)o1)c1ccccc1,-6,-46,0,-17,-24
O=C(O)c1ncc(-c2ccccc2)cn1,-9,·,·,-7,1
O=[N+]([O-])c1ccc(N=Nc2ncc[nH]2)cc1,-15,31,7,11,85*
CCOC(=O)C1=C(C)NC(=S)NC1/C=C/c1ccccc1 (configuration not stated),-2,-5,36*,6,22
Cc1ccc(-c2noc(C3CCCN(C(=O)c4ccc(F)cc4F)C3)n2)cc1 (configuration not stated),-8,·,·,-14,4
COc1ccc(C)cc1NC(=O)N1CCCc2ccccc21,-5,-26,0,70*,55*
c1ccc(-c2nccc3ccccc23)cc1,-4,-14,0,-2,-4
Cc1ccc(OCC(=O)NC(=S)Nc2ccccn2)c(Br)c1,-7,71*,0,79*,91*
CC(C)CC#Cc1cnc2c(c1)C(=O)N([C@H](C)CO)C[C@@H](C)[C@@H](CN(C)C(=O)c1cccc(F)c1)O2,·,5,0,·,·
CCC(=O)N[C@H]1CC[C@H](CCn2cc(CN(C)C)nn2)O[C@H]1CO,·,5,0,·,·
CCCCn1c(N)c(S(=O)(=O)c2ccc(C)cc2)c2nc3ccccc3nc21,-5,2,0,65*,52*
CNC[C@H]1OCCCC[C@H](C)Oc2ccc(NC(=O)Nc3ccc4c(c3)OCO4)cc2C(=O)N([C@@H](C)CO)C[C@@H]1C,·,-4,0,·,·
CCCCc1ccc(NC(=O)CSc2nc(=O)n(CCN(CC)CC)c3c2CCCC3)cc1,-6,11,0,54*,-8
Cc1cc(C(=O)Nc2ccc3c(c2)C(=O)N(C)[C@H]2CC[C@@H](CC(=O)NC4CCCC4)O[C@@H]2CO3)no1,·,1,0,·,·
Cc1[nH]c2ccccc2c1/C=N/NC(=O)C1CC1(c1ccccc1)c1ccccc1 (configuration not stated),-5,-8,0,24,66*
CO[C@H]1CN(C)C(=O)c2ccc(NC(=O)CC(F)(F)F)cc2OC[C@@H](C)N(CC2CC2)C[C@H]1C,·,-9,0,·,·
Cc1cc(C)c(C(=O)/C=C/c2cccc3ccccc23)c(=O)[nH]1,-3,67*,0,54*,95*

# Screening results: PubChem, several laboratories
